The values below come from ChEMBL document CHEMBL1147244, “Constituents of the Vietnamese medicinal plant Streptocaulon juventas and their antiproliferative activity against the human HT-1080 fibrosarcoma cell line” (J Nat Prod, 2003).

This assay has as its system HT-1080. The assay can be described thus: Antiproliferative activity against human HT1080 cells after 72 hrs by MTT assay. It is filed as functional, cell-based. As to conditions: HT-1080, 72 h. The method in brief: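 HT-1080 fibrosarcoma cells were grown in EME medium with 10% heat-inactivated FCS and 2 mM glutamine at 37 °C, 5% CO2. Cells were seeded at 2 × 10³ per well and left 24 h to attach. Samples were dissolved in DMSO/PBS, with final DMSO below 0.25%, and added at varying concentrations. After 2 h with MTT, formazan was extracted in DMSO and read at 550 nm. IC50 was taken from the mean of four wells.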
On the technique in general: Formazan colour is commonly taken as a measure of viable cells.
By IC50 is commonly meant the concentration needed to halve the response being measured. `C[C@]12CC[C@H](O)C[C@H]1CC[C@@H]1[C@@H]2CC[C@]2(C)[C@@H](C3=CC(=O)OC3)CC[C@]12O` [DIGITOXIGENIN] came in with an IC50 of 1500 nM. For `C[C@H]1O[C@@H](O[C@@H]2C[C@H]3CC[C@@H]4[C@H](CC[C@]5(C)[C@@H](C6=CC(=O)OC6)CC[C@]45O)[C@@]3(C)[C@H](O)C2)C[C@@H](O)[C@@H]1O` the value was 1100 nM.

In turn, `C[C@]12CC[C@H](O[C@@H]3O[C@H](CO)[C@@H](O)[C@H](O)[C@H]3O)C[C@@]1(O)CC[C@@H]1[C@@H]2CC[C@]2(C)[C@@H](C3=CC(=O)OC3)CC[C@]12O` [PERIPLOGENIN GLUCOSIDE] displayed an IC50 of 160 nM. For `C[C@]12CC[C@H](O[C@@H]3O[C@H](CO[C@@H]4O[C@H](CO)[C@@H](O)[C@H](O)[C@H]4O)[C@@H](O)[C@H](O)[C@H]3O)C[C@H]1CC[C@@H]1[C@@H]2CC[C@]2(C)[C@@H](C3=CC(=O)OC3)CC[C@]12O` [DIGITOXIGENIN GENTIOBIOSIDE] the value was 1600 nM. To `COc1cccc2c1C(=O)c1c(O)c3c(c(O)c1C2=O)C[C@@](O)(C(=O)CO)C[C@@H]3O[C@H]1C[C@H](N)[C@H](O)[C@H](C)O1` [DOXORUBICIN] belongs 59 nM; to `C[C@]12CC[C@H](O)C[C@@]1(O)CC[C@@H]1[C@@H]2CC[C@]2(C)[C@@H](C3=CC(=O)OC3)CC[C@]12O` [PERIPLOGENIN], 810 nM.

Take `C[C@]12[C@H](CC[C@@H]3[C@@H]1CC[C@]1(C)[C@@H](C4=CC(=O)OC4)CC[C@]31O)C[C@@H](O)C[C@H]2O` [ACOVENOSIGENIN A]: the midpoint of inhibition, the IC50, lay at 1200 nM.

Molecule `CO[C@@H]1[C@@H](O)[C@H](O[C@H]2CC[C@]3(C)[C@H]4CC[C@]5(C)[C@@H](C6=CC(=O)OC6)CC[C@]5(O)[C@@H]4CC[C@]3(O)C2)O[C@H](C)[C@H]1O[C@@H]1O[C@H](CO)[C@@H](O)[C@H](O)[C@H]1O` returned an IC50 of 670 nM. This IC50 lies about 1.8-fold lower than the previous one. For `C[C@]12CC[C@H](O[C@@H]3O[C@H](CO)[C@@H](O)[C@H](O)[C@H]3O[C@@H]3O[C@H](CO)[C@@H](O)[C@H](O)[C@H]3O)C[C@H]1CC[C@@H]1[C@@H]2CC[C@]2(C)[C@@H](C3=CC(=O)OC3)CC[C@]12O` [DIGITOXIGENIN SOPHOROSIDE] the value was 460 nM. For `CC(=O)O[C@@H]1C[C@H](O[C@H]2CC[C@@]3(C)[C@H](CC[C@@H]4[C@@H]3CC[C@]3(C)[C@@H](C5=CC(=O)OC5)CC[C@]43O)C2)O[C@H](C)[C@H]1O[C@@H]1O[C@H](CO[C@@H]2O[C@H](CO)[C@@H](O)[C@H](O)[C@H]2O)[C@@H](O)[C@H](O)[C@H]1O` the value was 590 nM. For `O=c1[nH]cc(F)c(=O)[nH]1` [FLUOROURACIL] the value was 3700 nM; for `CO[C@@H]1C[C@H](O[C@H]2CC[C@@]3(C)[C@H](CC[C@@H]4[C@@H]3CC[C@]3(C)[C@@H](C5=CC(=O)OC5)CC[C@]43O)C2)O[C@H](C)[C@H]1O[C@@H]1O[C@H](CO[C@@H]2O[C@H](CO)[C@@H](O)[C@H](O)[C@H]2O)[C@@H](O)[C@H](O)[C@H]1O` [ECHUJIN], 55 nM; for `C[C@H]1O[C@@H](O[C@H]2CC[C@]3(C)[C@H]4CC[C@]5(C)[C@@H](C6=CC(=O)OC6)CC[C@]5(O)[C@@H]4CC[C@]3(O)C2)C[C@@H](O)[C@@H]1O[C@@H]1O[C@H](CO)[C@@H](O)[C@H](O)[C@H]1O` [CORCHORUSOSIDE C], 92 nM. On to `CO[C@@H]1[C@@H](O)[C@H](O[C@@H]2[C@@H](C)O[C@@H](O[C@H]3CC[C@@]4(C)[C@H](CC[C@@H]5[C@@H]4CC[C@]4(C)[C@@H](C6=CC(=O)OC6)CC[C@]54O)C3)C[C@H]2OC)O[C@H](C)[C@H]1O[C@@H]1O[C@H](CO[C@@H]2O[C@H](CO)[C@@H](O)[C@H](O)[C@H]2O)[C@@H](O)[C@H](O)[C@H]1O`, for which the IC50 came out at 220 nM. To `C[C@H]1O[C@@H](O[C@H]2CC[C@@]3(C)[C@H](CC[C@@H]4[C@@H]3CC[C@]3(C)[C@@H](C5=CC(=O)OC5)CC[C@]43O)C2)C[C@@H](O)[C@@H]1O[C@@H]1O[C@H](CO[C@@H]2O[C@H](CO)[C@@H](O)[C@H](O)[C@H]2O)[C@@H](O)[C@H](O)[C@H]1O` belongs 54 nM; to `CO[C@@H]1C[C@H](O[C@H]2CC[C@]3(C)[C@H]4CC[C@]5(C)[C@@H](C6=CC(=O)OC6)CC[C@]5(O)[C@@H]4CC[C@]3(O)C2)O[C@H](C)[C@H]1O` [PERIPLOCYMARIN], 96 nM; to `C[C@H]1O[C@@H](O[C@H]2CC[C@]3(C)[C@H]4CC[C@]5(C)[C@@H](C6=CC(=O)OC6)CC[C@]5(O)[C@@H]4CC[C@]3(O)C2)C[C@@H](O)[C@@H]1O`, 93 nM.

In turn, `CC(=O)O[C@H]1C[C@]2(O)[C@@H]3CC[C@@H]4C[C@@H](O[C@H]5C[C@@H](O)[C@H](O[C@@H]6O[C@H](CO)[C@@H](O)[C@H](O)[C@H]6O)[C@@H](C)O5)CC[C@]4(C)[C@H]3CC[C@]2(C)[C@H]1C1=CC(=O)OC1` [SUBALPINOSIDE] gave an IC50 of 180 nM. Against the preceding molecule, the IC50 is about 1.9-fold higher.
